Source: ChEMBL document CHEMBL4014307, “Diindolylmethane Derivatives: Potent Agonists of the Immunostimulatory Orphan G Protein-Coupled Receptor GPR84” (J Med Chem, 2017)
pEC50: −log10 of the molar value. Active and inactive are the calls of the source.

Columns and labels:
[1] = target: T1, G-protein coupled receptor 84 (Homo sapiens, UniProt Q9NQS5); assay: Agonist activity at Gi coupled human GPR84 expressed in CHO cells assessed as inhibition of forskolin-induced cAMP accumulation at 10 uM after 15 mins in presence of [3H]-cAMP by radiometric assay relative to decanoic acid; type: functional, cell-based
Outline: (§1)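 Forskolin (10 µM) added with or without test compound for 15 min. Cells lysed in hot (90 °C) EDTA/Triton X-100 solution. cAMP measured radiometrically with bovine adrenal binding protein and [³H]cAMP, expressed as % of forskolin-alone response.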

[2] = target: T1, G-protein coupled receptor 84; assay: Antagonist activity at Gi coupled human GPR84 expressed in CHO cells assessed as inhibition of decanoic acid-induced receptor activation at 10 uM; type: cell-based
[3] = target: T1, G-protein coupled receptor 84; assay: Agonist activity at Gi coupled human GPR84 expressed in CHO cells assessed as inhibition of forskolin-induced cAMP accumulation after 15 mins in presence of [3H]-cAMP by radiometric assay; type: functional, cell-based; outline: as §1
[4] = target: Free fatty acid receptor 1 (Homo sapiens, UniProt O14842); assay: Agonist activity at Gq protein coupled human FFAR1 expressed in human 1321N1 cells assessed as induction of intracellular calcium level at 10 uM measured at 1.2 secs time interval by Fluo-4-AM dye based fluorescence assay; type: functional, cell-based
Outline: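 1321N1 astrocytoma cells retrovirally expressing human FFAR1, 50,000 per well, loaded 60 min at rt in dark with 3 µM Fluo-4-AM and 0.06 % Pluronic F-127 in HBSS. Compounds at 10 µM final; antagonist mode uses 30 min preincubation before TUG-424 (final 1 µM). Fluorescence at 520 nm (excitation 485 nm), 90 reads at 1.2 s intervals. Normalized to TUG-424 at 10 µM (agonist) or 1 µM (antagonist).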

[5] = target: T2, Free fatty acid receptor 4 (Homo sapiens) (UniProt Q5NUL3); assay: Antagonist activity at human FFAR4 expressed in CHO cells assessed as inhibition of TUG-89-induced beta-arrestin recruitment at 10 uM preincubated for 30 mins followed by TUG-89 addition measured after 90 mins by beta-galactosidase complementation assay; type: cell-based
T2 sequence (whole entry): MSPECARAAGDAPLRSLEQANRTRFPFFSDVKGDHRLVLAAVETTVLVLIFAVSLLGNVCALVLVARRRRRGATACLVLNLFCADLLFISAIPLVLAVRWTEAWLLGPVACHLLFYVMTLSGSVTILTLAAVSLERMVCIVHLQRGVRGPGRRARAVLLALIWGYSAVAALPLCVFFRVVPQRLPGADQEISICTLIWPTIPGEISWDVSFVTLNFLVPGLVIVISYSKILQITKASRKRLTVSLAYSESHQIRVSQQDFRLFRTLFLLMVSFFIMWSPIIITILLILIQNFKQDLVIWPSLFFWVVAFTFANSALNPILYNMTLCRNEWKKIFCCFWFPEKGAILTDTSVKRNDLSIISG

[6] = target: T2, Free fatty acid receptor 4 (Homo sapiens); assay: Agonist activity at human FFAR4 expressed in CHO cells assessed as beta-arrestin recruitment at 10 uM after 90 mins by beta-galactosidase complementation assay; type: cell-based
Outline: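 Human FFAR4 in CHO β-galactosidase complementation cells, 30,000 per well, serum-free F12 ~4 h before assay; final DMSO 1 %, compounds 10 µM. Agonist mode: 90 min with agonist, then detection 60 min rt dark; luminescence. 3–4 experiments in duplicate.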

[7] = target: T1, G-protein coupled receptor 84; assay: Agonist activity at human GPR84 expressed in CHO cells assessed as beta-arrestin recruitment after 90 mins by beta-galactosidase complementation assay; type: cell-based
Outline: (§2)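 CHO cells co-expressing human GPR84–β-galactosidase fragment and β-arrestin–complementary fragment, 20,000 per well. Compounds in DMSO (final ≤1 %) added for 90 min, then detection reagent for 60 min at rt; luminescence read. Three to five independent experiments in duplicate.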

[8] = target: T1, G-protein coupled receptor 84; assay: Agonist activity at human GPR84 expressed in CHO cells assessed as beta-arrestin recruitment at 10 uM after 90 mins by beta-galactosidase complementation assay relative to embelin; type: cell-based; outline: as §2

Chain of Free fatty acid receptor 1 (O14842 whole entry): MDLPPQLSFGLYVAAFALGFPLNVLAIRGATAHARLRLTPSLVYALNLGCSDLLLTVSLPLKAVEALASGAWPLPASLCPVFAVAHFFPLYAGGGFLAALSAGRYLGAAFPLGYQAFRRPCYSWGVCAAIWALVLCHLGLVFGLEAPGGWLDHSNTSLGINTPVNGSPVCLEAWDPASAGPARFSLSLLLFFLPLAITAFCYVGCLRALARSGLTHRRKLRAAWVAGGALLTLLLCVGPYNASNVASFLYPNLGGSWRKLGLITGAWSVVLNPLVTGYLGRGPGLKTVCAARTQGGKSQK
T1 sequence (Q9NQS5 whole entry): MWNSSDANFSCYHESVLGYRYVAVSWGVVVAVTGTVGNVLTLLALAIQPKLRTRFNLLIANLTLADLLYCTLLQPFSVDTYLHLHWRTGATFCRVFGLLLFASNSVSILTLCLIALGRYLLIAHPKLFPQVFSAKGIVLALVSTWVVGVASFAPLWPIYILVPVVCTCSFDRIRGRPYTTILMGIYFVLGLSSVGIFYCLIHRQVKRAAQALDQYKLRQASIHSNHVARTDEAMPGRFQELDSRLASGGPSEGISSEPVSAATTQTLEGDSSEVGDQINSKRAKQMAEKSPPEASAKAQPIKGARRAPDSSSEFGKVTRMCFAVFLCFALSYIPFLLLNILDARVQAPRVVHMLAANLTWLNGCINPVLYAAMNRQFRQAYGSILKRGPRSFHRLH

For Cc1ccc2c(Cc3c[nH]c4cc(C)ccc34)c[nH]c2c1, the Emax [1] was -22%, the inhibition [2] was “inactive” and the pEC50 [3] was under 5.00. For the same molecule, the Activity [4] was “inactive”, the inhibition [5] was “inactive” and the Activity [6] was “inactive”.
In the case of Clc1cc(Cl)c2c(Cc3c[nH]c4cc(Cl)cc(Cl)c34)c[nH]c2c1, the Emax [1] was 51%, the inhibition [2] was “inactive” and the pEC50 [3] was at most 5.00. For the same molecule, the Activity [4] was “inactive”, the inhibition [5] was “inactive” and the Activity [6] was “inactive”.
In the case of O=C1Nc2ccccc2C1=Cc1c[nH]c2ccc(F)cc12, the Emax [1] was -1%, the inhibition [2] was “inactive” and the pEC50 [3] was under 5.00. For the same molecule, the Activity [4] was “inactive”, the inhibition [5] was “inactive” and the Activity [6] was “inactive”.
For O=C1Nc2ccc(F)cc2C1Cc1c[nH]c2ccc(F)cc12 (centres undefined), the Emax [1] was 16%, the inhibition [2] was “inactive” and the pEC50 [3] was under 5.00. For the same molecule, the Activity [4] was “inactive”, the inhibition [5] was “inactive” and the Activity [6] was “inactive”.
For Brc1ccc2[nH]cc(Cc3c[nH]c4ccc(Br)cc34)c2c1, the Emax [1] was 106%, the pEC50 [3] was 5.46 and the Activity [4] was “inactive”. For the same molecule, the inhibition [5] was “inactive” and the Activity [6] was “inactive”.
N#Cc1ccc2[nH]cc(Cc3c[nH]c4ccc(C#N)cc34)c2c1 was tested, and the Emax [1] was 49%, the inhibition [2] was “inactive” and the pEC50 [3] was at most 5.00. For the same molecule, the Activity [4] was “inactive”, the inhibition [5] was “inactive” and the Activity [6] was “inactive”.
In the case of Fc1ccc(C(c2c[nH]c3ccccc23)c2c[nH]c3ccccc23)cc1, the Emax [1] was 8%, the inhibition [2] was “inactive” and the pEC50 [3] was under 5.00. The Activity [4] was “inactive”, the inhibition [5] was “inactive” and the Activity [6] was “inactive”.
O=C1Nc2ccccc2C1Cc1ccc2[nH]ccc2c1 (centres undefined) was tested, and the Emax [1] was 7%, the inhibition [2] was “inactive” and the pEC50 [3] was under 5.00. For the same molecule, the Activity [4] was “inactive”, the inhibition [5] was “inactive” and the Activity [6] was “inactive”.
For COc1ccc2c(Cc3c[nH]c4cc(OC)ccc34)c[nH]c2c1, the Emax [1] was 31%, the inhibition [2] was “inactive” and the pEC50 [3] was under 5.00. The Activity [4] was “inactive”, the inhibition [5] was “inactive” and the Activity [6] was “inactive”.
For COC(=O)c1ccc2[nH]cc(Cc3c[nH]c4ccccc34)c2c1, the Emax [1] was 57%, the pEC50 [3] was 5.00 and the Activity [4] was “inactive”. For the same molecule, the inhibition [5] was “inactive” and the Activity [6] was “inactive”.
With COc1ccc2[nH]cc(CC3C(=O)Nc4ccc(F)cc43)c2c1 (centres undefined) the Emax [1] was -10%, the inhibition [2] was “inactive” and the pEC50 [3] was under 5.00. The Activity [4] was “inactive”, the inhibition [5] was “inactive” and the Activity [6] was “inactive”.
For Clc1ccc2[nH]cc(Cc3c[nH]c4ccc(Cl)cc34)c2c1, the Emax [1] was 86%, the pEC50 [3] was 5.30 and the Activity [4] was “inactive”. For the same molecule, the inhibition [5] was “inactive” and the Activity [6] was “inactive”.
Work on Fc1cc2cc[nH]c2cc1F yielded a pEC50 [7] of 5.53 and a pEC50 [3] of under 5.00.
In the case of O=[N+]([O-])c1ccc2[nH]cc(Cc3c[nH]c4ccc([N+](=O)[O-])cc34)c2c1, the Emax [1] was 31%, the inhibition [2] was “inactive” and the pEC50 [3] was under 5.00. For the same molecule, the Activity [4] was “inactive”, the inhibition [5] was “inactive” and the Activity [6] was “inactive”.
Work on Fc1cc2c(Cc3c[nH]c4cc(Cl)c(F)cc34)c[nH]c2cc1Cl yielded an Emax [8] of 181%, an Emax [1] of 83% and a pEC50 [7] of 5.40. For the same molecule, the pEC50 [3] was 4.97, the inhibition [5] was “inactive” and the Activity [6] was “inactive”.
In the case of O=[N+]([O-])c1ccc(C(c2c[nH]c3ccccc23)c2c[nH]c3ccccc23)cc1, the Emax [1] was 6%, the inhibition [2] was “inactive” and the pEC50 [3] was under 5.00. The Activity [4] was “inactive”, the inhibition [5] was “inactive” and the Activity [6] was “inactive”.
